Only some compounds are listed: those with a hit (about 2.5% of all), similar ones and a draw of the others.
NadD block: inhibitors of S. aureus NadD, primary screen, biochemical, colorimetric, uHTS | purified NadD enzyme, colorimetric absorbance read-out | inhibition, % at 20 µM | hit rate 0.78% among 360,000 | AID 602399, 2012; in the data active means inhibition above about 26%
SENP1 FRET inh: human SENP1 catalytic domain inhibitors, primary screen, biochemical, FRET, uHTS. Sentrin-specific protease 1 (Homo sapiens), Q9P0U3. recombinant SENP1 catalytic domain, CyPet-SUMO1-YPet FRET cleavage. inhibition, % at 10 µM. hit rate 0.21% among 360,000. AID 624204, 2012;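 active means inhibition at least 30% at 10 µM, raw YFP signal under a set limit, fluorescence ratio 0.5 to 1.5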;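 further: 0% = enzyme with DMSO and 100% = no enzyme wells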
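system = hSENP1 catalytic domain, recombinant | reagent = SFCypet-SUMO1-SFYpet substrate at 25 nM | doses = one dose per compound, 10 µM, 0.5% DMSO | incubation = enzyme reaction for 50 min at room temperature, dark | measured by = FRET, CFP and YFP emission | controls = no-enzyme low, enzyme-DMSO high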
GRK2 aptamer HTS: compounds blocking aptamer binding on GRK2 – biochemical, human GRK2, bead flow cytometry, HTS, primary screen; Beta-adrenergic receptor kinase 1 (Homo sapiens), P25098; FAM-aptamer displacement from GRK2; inhibition of aptamer binding, % at 10 µM; hit rate 0.59% among 330,000;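 active means inhibition of aptamer binding above 40%, roughly 3 SD of noise, on plates passing a quality check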;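 further: median bead fluorescence of bound FAM aptamer so fluorescent compounds give negative values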
Beta2AR agonist: beta2AR agonists driving receptor internalization, primary screen, cell-based, FAP fluorogen, flow cytometry; response, % (no concentration beside the values); Beta-2 adrenergic receptor (Homo sapiens), P07550; AID 504454, 2011; Am2.2-beta2AR cells; hit rate 0.43% among 340,000;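 active means response above a set limit, near 3 SD of response in nonfluorescent compounds, cut at about 42% in these data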
Target sequence (P07550 whole entry, looked up): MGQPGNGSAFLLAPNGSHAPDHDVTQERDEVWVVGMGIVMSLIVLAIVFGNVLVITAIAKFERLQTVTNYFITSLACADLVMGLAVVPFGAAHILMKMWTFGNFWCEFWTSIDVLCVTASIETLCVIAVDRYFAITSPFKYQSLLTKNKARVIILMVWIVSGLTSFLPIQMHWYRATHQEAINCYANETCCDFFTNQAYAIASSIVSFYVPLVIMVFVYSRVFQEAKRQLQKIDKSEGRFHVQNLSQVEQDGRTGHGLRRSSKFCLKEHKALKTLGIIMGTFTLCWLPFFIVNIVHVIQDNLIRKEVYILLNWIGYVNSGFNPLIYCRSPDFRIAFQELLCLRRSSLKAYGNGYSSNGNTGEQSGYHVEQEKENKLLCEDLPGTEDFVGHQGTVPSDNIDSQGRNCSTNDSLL
ABHD5 PLIN5 PPI: ABHD5-PLIN5 interaction inhibitors, primary screen, cell lysate, split luciferase complementation, luminescence. Perilipin-5 (Homo sapiens) + 1-acylglycerol-3-phosphate O-acyltransferase ABHD5 (Homo …. Split G. princeps luciferase complementation, 4 h. inhibition, % at 4 µM. hit rate 0.78% among 360,000;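 active means inhibition above the mean inhibition across every tested compound plus 3 SD, cut at about 22% in these data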;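 further: 0% = DMSO only wells and the 100% control is not disclosed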
B2AR ag CP1: beta2AR agonists via receptor internalization, confirmation, cell-based, FAP fluorogen, flow cytometry, single point, cherry pick 1; hit rate 25% among 1,100; shares compounds with Beta2AR agonist; Am2.2-beta2AR cells, FAP surface receptor; stronger effect = lower value; percent response (surface receptor), % at 10 µM;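 active means surface receptor percent response at or below 58%, roughly 3 SD from nonfluorescent compounds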
FAP fluor counter: counter-screen for beta-2AR agonists: fluorescence in Am2.2 cells; shares compounds with Beta2AR agonist; FAP fluorogen flow cytometry, fluorescence counterscreen; stronger effect = lower value; calls only at 10 µM; 1,100 tested, under 10 active; AID 588765;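 active means percent response below a set limit in fluorescence channel 1 and below 50% in channel 8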
Active calls of the source: *; i = inactive; · = no result given.

SMILES | NadD block | SENP1 FRET inh | GRK2 aptamer HTS | Beta2AR agonist | ABHD5 PLIN5 PPI | B2AR ag CP1 | FAP fluor counter
COc1ccc(C2/C=C\CN(C(=O)c3ccccc3)[C@H](Cc3ccccc3)C(=O)N2Cc2ccc(F)cc2)cc1 (some centres undefined) | 0.6 | 1.7 | 2.0 | 12.3 | -2.2 | 105.5 | i
COc1cccc(-c2ccc(NC(=O)C3CCCN(Cc4cc(C)[nH]n4)C3)cc2)c1 (centres undefined) | -2.0 | -0.7 | 0.0 | 2.8 | 9.1 | · | ·
CC(Sc1nc2ccccc2c(=O)n1CC1CCCO1)C(=O)N(C)c1ccccc1 (centres undefined) | 5.3 | -1.1 | 0.0 | 13.3 | -9.0 | · | ·
CC(C)NCC(O)c1cc(O)cc(O)c1 (centres undefined) | 4.9 | -0.8 | · | 0.1 | -6.2 | 93.3 | i
CCOc1ccc(N2C(=O)CC(Sc3nc(C)cc(C)n3)C2=O)cc1 (centres undefined) | -2.8 | 2.9 | 3.0 | -2.4 | -2.2 | · | ·
CC(=O)Nc1ccc(NC(=O)c2ccnn2C)cc1 | -5.4 | 1.1 | 0.0 | 4.4 | -2.1 | · | ·
CCCCC1(C)NC(=O)N(CC(=O)Nc2ccc(Cl)cc2C)C1=O (centres undefined) | 0.6 | 3.9 | 1.0 | -2.4 | 7.9 | · | ·
COc1ccc(CN2C(=O)c3ccccc3C2c2nnnn2C(C)C)cc1 (centres undefined) | -2.7 | 1.8 | · | · | -2.9 | · | ·
O=C(N/C(=C/c1ccccc1F)C(=O)N1CCCCC1)c1ccccc1 | -3.1 | 0.8 | 0.0 | -6.4 | 2.4 | · | ·
Nc1c(N(CCC2=CCCCC2)C(=O)C2CC2)c(=O)[nH]c(=O)n1Cc1ccccc1 | -1.2 | -3.9 | 0.0 | -1.1 | 10.3 | · | ·
COc1ccc(N(C)C(=O)Nc2ccc3c(c2)nnn3C)cc1 | 2.0 | 1.4 | 5.0 | 8.0 | -6.0 | · | ·
COc1cccc(-c2ccc(NC(=O)C3CCCN(Cc4ccccn4)C3)cc2)c1 (centres undefined) | -2.2 | -1.9 | · | · | 3.9 | 106.4 | i
COc1cc(OC)cc(C(=O)Oc2c(CN3CCOCC3)cc(Cl)c3cccnc23)c1 | 0.9 | 0.9 | 2.0 | -4.9 | -5.4 | 88.7 | i
O=C(OCC(=O)N1CCCC1)c1ccccc1C(=O)c1ccccc1 | -6.1 | 1.0 | 0.0 | 4.6 | -6.0 | 118.5 | i
COc1ccc(Nc2cc(C(=O)NCCCN3CCN(C)CC3)c3ccccc3n2)cc1 | -3.5 | 1.6 | 0.0 | 47.3* | 7.1 | 85.8 | i
N#C/C(=C\c1ccc(-c2ccc(F)cc2)o1)C(=O)Nc1nc(-c2cccs2)cs1 | 26.0 | -10.1 | 0.0 | 1.6 | -3.8 | · | ·
COc1ccc(-c2nc(NC(=O)c3cc(C(C)(C)C)nn3C)sc2C)cc1 | 1.0 | -2.1 | 1.0 | 29.4 | -15.2 | 80.3 | i
COCc1ccc(CN2CCCC(C(=O)Nc3ccc(-c4cccc(OC)c4)cc3)C2)o1 (centres undefined) | -6.5 | -2.0 | 7.0 | 29.6 | 11.9 | 116.2 | i
COc1cc([C@@H]2C[C@H]3CN(c4ccccc4)C(=O)[C@]34CCCN24)cc(OC)c1OC | 2.4 | 2.4 | 0.0 | -3.1 | 1.5 | · | ·
Cc1cc(S(=O)(=O)N2CCOCC2)ccc1OCC(=O)Nc1ccc(F)c(Cl)c1 | 2.1 | 1.6 | 3.0 | -0.1 | -5.5 | 111.5 | i
CC(C)CN(C(=O)c1ccc2c(c1)OCCO2)c1c(N)n(Cc2ccccc2)c(=O)[nH]c1=O | 7.4 | -8.0 | 0.0 | 66.3* | -5.8 | 107.0 | i
COc1cccc(-c2ccc(NC(=O)C3CCCN(Cc4cnn(C(C)C)c4)C3)cc2)c1 (centres undefined) | -9.4 | -1.9 | 0.0 | 23.4 | 19.4 | 84.5 | i
